A word on the pEC50: it is −log10 of the EC50, conventionally taken in molar units. As usually defined, the half-life is how long it takes for the measured level to halve. A low value points to rapid decline.

pEC50: −log10 of the molar value. Calls of active or inactive are those of the source. The rule behind the calls is not given here.

We go through four compounds from ChEMBL document CHEMBL3734722, “Structural Elucidation of a Small Molecule Inhibitor of Protein Disulfide Isomerase” (ACS Med Chem Lett, 2015).

Data set [1] concerns PC-12. Description: Neuroprotective activity against rat PC12 cells expressing mutant HTT-Q103 assessed as cell viability by alamar blue assay. The data set is classed as functional, cell-based. In short, it runs like this: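 PC12 cells stably carrying inducible mutant HTT plasmid (mHTT-Q103); expression induced, causing death within 48 h. Serial-dilution dose–response; after 48 h Alamar blue added and fluorescence read. Data as mean percent of DMSO-treated uninduced cells ± SD; EC50 from curve.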

A short description of data set [2]: Intrinsic clearance in mouse liver microsome at 0.5 microM incubated upto 45 mins by LC-MS/MS analysis. The conditions noted are these: microsomes, 0.75 h. The data set is classed as ADME. Summed up: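 Mouse liver microsome incubation; intrinsic clearance expressed as mL/min/g, with 7-ethoxycoumarin as reference compound.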
In general terms: Microsomes from liver hold many membrane-bound enzymes, among them those of drug oxidation.

A short description of data set [3]: Plasma protein binding in mouse at 2000 ng/ml for 4 hrs by LC-MS/MS analysis. In kind it is ADME, cell-free. As to conditions: read-out: PPB (converted).
Data set [4] deals with Protein disulfide-isomerase (Homo sapiens) (UniProt P07237). Description: Irreversible binding affinity to PDI catalytic domain a (unknown origin) at 4.5 mM measured after 100 fold dilution for 2 hrs by intrinsic tryptophan fluorescence assay. In short, it runs like this:
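Jump-dilution reversibility test: PDIa (1 mM) incubated with ligand at 4.5 mM, complex diluted 100-fold (to 45 μM ligand, 10 μM PDIa) and dialysed, then Trp emission spectra recorded. Phenylarsine oxide, a covalent vicinal-thiol modifier, processed identically as control.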

Data set [5] has as its system PC-12. Description: Neuroprotective activity against rat PC12 cells expressing mutant HTT-Q103 assessed as increase in cell viability compound preincubated for 0,1,2,or 3 days in PC12 growth medium followed by cells addition measured after 48 hrs by alamar blue assay. In kind it is functional, cell-based. In short, it runs like this:
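Compound held at 37 °C for 0, 1, 2 or 3 days in PC12 growth medium, then aliquots added to induced PC12 mHTT-Q103 cells. After 48 h treatment, Alamar blue added and viability quantified by fluorescence plate reader.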

The nature of data set [6]: Half life in mouse plasma at 1 uM for 120 mins by LC-MS/MS analysis. In kind it is ADME, cell-free.
The target of data set [7] is Protein disulfide-isomerase (Homo sapiens) (UniProt P07237). Description: Binding affinity to PDI catalytic domain a (unknown origin) after 1 hrs by intrinsic tryptophan fluorescence assay. Summed up: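 PDIa intrinsic Trp fluorescence recorded with varying securinine concentrations; emission spectra taken and intensity at 330 nm normalized; Kd derived from concentration-dependent quenching.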
Chain of Protein disulfide-isomerase (Homo sapiens) (P07237 18-508 limits assumed): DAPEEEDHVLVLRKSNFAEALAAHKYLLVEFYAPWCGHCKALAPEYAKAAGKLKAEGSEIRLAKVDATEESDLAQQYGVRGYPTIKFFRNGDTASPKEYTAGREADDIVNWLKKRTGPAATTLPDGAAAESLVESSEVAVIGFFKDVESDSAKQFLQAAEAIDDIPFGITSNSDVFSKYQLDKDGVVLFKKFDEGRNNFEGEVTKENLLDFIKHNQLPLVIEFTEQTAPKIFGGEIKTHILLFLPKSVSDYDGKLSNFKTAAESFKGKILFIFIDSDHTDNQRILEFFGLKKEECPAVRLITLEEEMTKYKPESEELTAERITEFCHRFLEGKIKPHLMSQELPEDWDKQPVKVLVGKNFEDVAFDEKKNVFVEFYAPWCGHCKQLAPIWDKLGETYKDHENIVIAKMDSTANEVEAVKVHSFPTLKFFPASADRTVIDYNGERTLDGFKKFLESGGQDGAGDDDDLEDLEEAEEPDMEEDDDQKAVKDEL

As to `CC(C)C1OCCN1CC1COC2(CCCCC2)O1` (stereo not given), the result in the data set on PC-12 [1] was inactive.
With `CCOc1ccc2ccc(=O)oc2c1` [ETHOXYCOUMARIN], the CLint in data set [2] was 24.58 mL/min/g.
On to `O=C1C=C2C=C[C@H]3C[C@@]2(O1)[C@H]1CCCCN31`, for which the fraction unbound at 4 h, 2000 ng/ml in data set [3] was 0.51. Moreover, in the data set with PC-12 [1], the negative logarithm of the EC50 (pEC50) was 5.48. In data set [2], the CLint stood at 8.3 mL/min/g. The outcome (in data set [4]; in the data set with PC-12 [5]) was Active. The half-life at 1 µM in data set [6] is 1.6 h. Moreover, in data set [7], the Activity result is “Dose-dependent effect”.
As to `CC(=O)CC(c1ccccc1)c1c(O)c2ccccc2oc1=O` (stereo not given) [WARFARIN], the fraction unbound at 4 h, 2000 ng/ml in data set [3] is 0.06.
